According to publication PMC7357868 (ACS chemical biology, 2019):

What was measured:
recombinant hpol κ = details: cited from earlier work
[1] = tested on: hpol κ-deficient HAP-1 cells; test: Clonogenic survival assay; assay type: cell-based, human; details: 250 μM TMZ alone
[2] = tested on: hpol κ-proficient HAP-1 cells; test: Clonogenic survival assay; assay type: cell-based, human; details: 250 μM TMZ alone, 1 h, 10 days culture
[3] = tested on: hpol κ-proficient HAP-1 cells; test: Alkaline comet assay; assay type: cell-based, human; details: 100 μM TMZ alone, 1 h
Outline: (§1)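 100 000 HAP-1 cells per well, test compound 0.5 μM alone or with alkylating agent (100 μM), 1 h; DMSO control. Cells embedded in low-melting agarose (200–300 per well), lysed 1 h, alkaline unwinding (200 mM NaOH, 1 mM EDTA) 20 min RT, electrophoresis 21 V, 30 min, 4 °C, SYBR Gold stain. Read-out is % DNA in tail per cell; ≥20 cells per replicate, three biological replicates, mean ±SD.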

[4] = tested on: hpol κ-deficient HAP-1 cells; test: Alkaline comet assay; assay type: cell-based, human; details: 100 μM TMZ alone, 1 h
Outline: as §1

SMILES | IC50 (recombinant hpol κ) | colonies formed relative to untreated cells [1] | colonies formed relative to untreated cells [2] | DNA damage (% DNA in tail) over untreated cells [3] | DNA damage (% DNA in tail) over control [4]
CCOc1nc2cccc(C(=O)OC(C)OC(=O)OC3CCCCC3)c2n1Cc1ccc(-c2ccccc2-c2nn[nH]n2)cc1 (stereo not drawn) [candesartan, candesartan cilexetil] | tens of micromolar |  |  |  | 
Cn1nnc2c(C(N)=O)ncn2c1=O [TMZ, temozolomide, reference compound] |  | less than 50% | ~ 75% | approximately sevenfold | significantly greater amount of DNA damage over control
CC(C)c1ccc2c(c1)c(SC(C)(C)C)c(CC(C)(C)C(=O)O)n2Cc1ccc(Cl)cc1 [MK-886] | tens of micromolar |  |  |  | 
